Source: ChEMBL document CHEMBL1777810, “Synthesis and in vitro anti-HIV activity of N-1,3-benzo[d]thiazol-2-yl-2-(2-oxo-2H-chromen-4-yl)acetamide derivatives using MTT method” (Bioorg Med Chem Lett, 2011)
≈ marks a conversion by molar mass, not a printed value.

How the values were obtained:
[1] = Cytotoxicity against human mock-infected MT4 cells after 4 days by MTT assay; format: cell-based
How it was run: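 Mock-infected MT-4 cells were grown in HEPES-buffered RPMI-1640 with 10% heat-inactivated FCS and subcultured every 3–4 d. Viability was read by MTT at 7.5 mg/ml for 1 h at 37 °C, with formazan dissolved in acidified Triton X-100/isopropanol and read at A540 minus A690. CC50 is the concentration lowering OD540 of the mock-infected control by 50%.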

[2] = system: Human immunodeficiency virus 1; assay: Antiviral activity against wild type HIV1 infected in human MT4 cells assessed as protection against virus-induced cytopathogenicity after 5 days by MTT assay; conditions: Human immunodeficiency virus 1, MT4, 120 h

Row | SMILES | CC50 at 96 h [1] | EC50 [2]
1 | Cc1cccc2c(CC(=O)Nc3nc4ccc([N+](=O)[O-])cc4s3)cc(=O)oc12 | > 12 µg/mL | 12 µg/mL (≈ 30.3 µM)
2 | Cc1cccc2c(CC(=O)Nc3nc4ccc(Cl)cc4s3)cc(=O)oc12 | > 21 µg/mL | 21 µg/mL (≈ 54.6 µM)
3 | Cc1cccc2c(CC(=O)Nc3nc4ccc(F)cc4s3)cc(=O)oc12 | > 100 µg/mL | 100 µg/mL (≈ 271 µM)
4 | Cc1cccc2c(CC(=O)Nc3nc4cc(Cl)c(F)cc4s3)cc(=O)oc12 | > 58 µg/mL | 58 µg/mL (≈ 144 µM)
5 | Cc1ccc2c(CC(=O)Nc3nc4ccc([N+](=O)[O-])cc4s3)cc(=O)oc2c1 | > 49 µg/mL | 49 µg/mL (≈ 124 µM)
6 | Cc1ccc2c(CC(=O)Nc3nc4ccc(Cl)cc4s3)cc(=O)oc2c1 | > 44 µg/mL | 44 µg/mL (≈ 114 µM)
7 | Cc1ccc2c(CC(=O)Nc3nc4ccc(F)cc4s3)cc(=O)oc2c1 | > 44 µg/mL | 44 µg/mL (≈ 119 µM)
8 | Cc1ccc2c(CC(=O)Nc3nc4cc(Cl)c(F)cc4s3)cc(=O)oc2c1 | > 17 µg/mL | 17 µg/mL (≈ 42.2 µM)
9 | Cc1ccc2oc(=O)cc(CC(=O)Nc3nc4ccc([N+](=O)[O-])cc4s3)c2c1 | > 32 µg/mL | 32 µg/mL (≈ 80.9 µM)
10 | Cc1ccc2oc(=O)cc(CC(=O)Nc3nc4ccc(Cl)cc4s3)c2c1 | > 27 µg/mL | 27 µg/mL (≈ 70.2 µM)
11 | Cc1ccc2oc(=O)cc(CC(=O)Nc3nc4ccc(F)cc4s3)c2c1 | > 20 µg/mL | 20 µg/mL (≈ 54.3 µM)
12 | Cc1ccc2oc(=O)cc(CC(=O)Nc3nc4cc(Cl)c(F)cc4s3)c2c1 | > 12 µg/mL | 12 µg/mL (≈ 29.8 µM)
13 | Cc1ccc2c(CC(=O)Nc3nc4ccc([N+](=O)[O-])cc4s3)cc(=O)oc2c1C | > 9 µg/mL | 9 µg/mL (≈ 22 µM)
14 | Cc1ccc2c(CC(=O)Nc3nc4ccc(Cl)cc4s3)cc(=O)oc2c1C | > 60 µg/mL | 60 µg/mL (≈ 150 µM)
15 | Cc1ccc2c(CC(=O)Nc3nc4ccc(F)cc4s3)cc(=O)oc2c1C | > 24 µg/mL | 24 µg/mL (≈ 62.8 µM)
16 | Cc1ccc2c(CC(=O)Nc3nc4cc(Cl)c(F)cc4s3)cc(=O)oc2c1C | > 97 µg/mL | 97 µg/mL (≈ 233 µM)
17 | Cc1cc(C)c2oc(=O)cc(CC(=O)Nc3nc4ccc([N+](=O)[O-])cc4s3)c2c1 | > 100 µg/mL | 100 µg/mL (≈ 244 µM)
18 | Cc1cc(C)c2oc(=O)cc(CC(=O)Nc3nc4ccc(Cl)cc4s3)c2c1 | > 65 µg/mL | 65 µg/mL (≈ 163 µM)
19 | Cc1cc(C)c2oc(=O)cc(CC(=O)Nc3nc4ccc(F)cc4s3)c2c1 | > 38 µg/mL | 38 µg/mL (≈ 99.4 µM)
20 | Cc1cc(C)c2oc(=O)cc(CC(=O)Nc3nc4cc(Cl)c(F)cc4s3)c2c1 | > 16 µg/mL | 16 µg/mL (≈ 38.4 µM)
21 | O=C(Cc1cc(=O)oc2cc(O)ccc12)Nc1nc2ccc([N+](=O)[O-])cc2s1 | > 8 µg/mL | 8 µg/mL (≈ 20.1 µM)
22 | O=C(Cc1cc(=O)oc2cc(O)ccc12)Nc1nc2ccc(Cl)cc2s1 | > 7 µg/mL | 7 µg/mL (≈ 18.1 µM)
23 | O=C(Cc1cc(=O)oc2cc(O)ccc12)Nc1nc2ccc(F)cc2s1 | > 21 µg/mL | 21 µg/mL (≈ 56.7 µM)
24 | O=C(Cc1cc(=O)oc2cc(O)ccc12)Nc1nc2cc(Cl)c(F)cc2s1 | > 100 µg/mL | 100 µg/mL (≈ 247 µM)
25 | COc1ccc2nc(NC(=O)Cc3cc(=O)oc4c3ccc3ccccc34)sc2c1 | > 100 µg/mL | 100 µg/mL (≈ 240 µM)
26 | COc1ccc2nc(NC(=O)Cc3cc(=O)oc4ccc5ccccc5c34)sc2c1 | > 100 µg/mL | 100 µg/mL (≈ 240 µM)
27 | Cc1cn([C@H]2C[C@H](N=[N+]=[N-])[C@@H](CO)O2)c(=O)[nH]c1=O [ZIDOVUDINE] | 65.4 µg/mL (≈ 245 µM) | 0.0012 µg/mL (≈ 0.00449 µM)
